L major viab: Leishmania major promastigote growth inhibition, primary screen; Leishmania major promastigotes, resazurin fluorescence viability; hit rate 9% among 200,000; inhibition, % at 10 µM; in the data active means inhibition above about 50%;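 further: promastigotes grown with compound for 44 hours at 28 °C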
b-catenin transl: modulators of beta-catenin nuclear translocation, primary screen, imaging, HeLa cells, immunofluorescence, high-content; nuclear translocation activity, % at 5 µM; hit rate 0.3% among 190,000; AID 1665, 2009;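 active means nuclear translocation activity above 50% at 5 µM, with a well cell count of 50 or more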;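 further: per-cell ratio of nuclear to cytoplasmic median beta-catenin stain intensity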
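Assay system: human HeLa cells, native beta-catenin; doses: 5 µM primary, 0.02–20 µM confirmation; incubation: compound treatment 24 h, 37°C, 5% CO2; technique: fluorescence imaging of beta-catenin antibody stain plus DAPI; measure: % activation, nuclear-to-cytoplasmic median beta-catenin signal ratio per cell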
APP 5UTR inh: inhibitors of APP translation via 5'UTR reporter, primary screen, APP 5'UTR luciferase, SH-SY5Y cells | SH-SY5Y APP 5'UTR-luciferase reporter, luminescence | inhibition, % at 2 µM | hit rate 0.82% among 190,000;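 active means inhibition above a set limit, derived from the sample mean plus 3 SD, cut at about 45% in these data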
MT stabilizer: microtubule stabilizers in HeLa cells, primary screen, imaging, high-content imaging; % tubulin-high responders, % at 10 µM; AID 2205, 2009; HeLa tubulin immunostaining HCS, 24 h; share of cells brighter than vehicle mean+2SD; hit rate 0.83% among 200,000;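 active means plate Z-score above 3 for both tubulin-high and condensed-nucleus cell shares, with cell loss under 80%, at 10 µM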;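 further: anti alpha tubulin signal scored within the nucleus-defined area of each cell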
Ba/F3 V617F tox: reduced viability of JAK2V617F-dependent Ba/F3 cells, primary screen, JAK2V617F inhibitor project, cell-based, Ba/F3 EpoR-JAK2V617F, luminescence; AID 1446, 2008; ATP luminescence; inhibition, % at 5.6 µM; hit rate 1.1% among 220,000;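 active means inhibition above the campaign mean plus 3 SD over all tested compounds, cut at about 24% in these data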;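 further: cytokine-independent growth of Ba/F3 cells driven by EpoR plus mutant JAK2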
BaF3 parental: parental Ba/F3 cell viability inhibition, counter-screen for JAK2V617F inhibitor project, murine pro-B, CellTiter-Glo luminescence | AID 1486, 2009 | CellTiter-Glo ATP luminescence | inhibition, % at 5.6 µM | hit rate 1.1% among 220,000;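 active means inhibition above a per-campaign cutoff, the mean inhibition of all tested compounds plus 3 SD, cut at about 27% in these data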
A number is an active result; – = inactive; · = not tested or not shown. Compounds with a hit are over-represented: about 9.6% of the library has one in this group of screens.

SMILES	L major viab	b-catenin transl	APP 5UTR inh	MT stabilizer	Ba/F3 V617F tox	BaF3 parental
Cc1ccc(NC(=O)C(NS(=O)(=O)c2cccc3nsnc23)C(C)C)nc1 (configuration not stated)	–	·	–	–	–	–
COC(c1ccccc1)c1nnc(CCC(=O)NCc2cccc(-n3cccn3)c2)o1 (configuration not stated)	–	–	–	–	–	–
c1ccc(COc2ccc(CN3CCN(c4ccccn4)CC3)cc2)cc1	95	·	–	–	–	–
N#CCSc1nc2ccccc2c(=O)n1CCCC(=O)NCC1CCCO1 (configuration not stated)	–	–	–	–	–	–
CCn1c(CNC(=O)COc2ccc(C(C)C)cc2)nnc1SCC(=O)Nc1ccccc1F	–	–	–	–	–	–
Cc1cc(F)ccc1N1CCC(N2CCN(C(C)C)C(CCO)C2)CC1 (configuration not stated)	98.2	–	–	–	–	–
O=C(COC(=O)c1ccccc1Cl)NC(=O)NCc1ccccc1	82.7	–	–	–	–	–
COC(=O)C1=C(C)N(c2ccccc2)C(=S)NC1c1ccccc1C(F)(F)F (configuration not stated)	70	–	–	–	–	–
Cc1ccc(NC(=O)CN2C(=O)N/C(=C\c3cccnc3)C2=O)cc1	–	–	54	–	–	–
CC1(C)CC(N2CCN(Cc3ccccc3)CC2)=CC(=[N+]2CCCCC2)C1	·	–	·	·	80.1	70.7
COc1cc(CNc2ccc(N3CCCC3)cc2)ccc1OCc1ccccc1F	–	–	–	–	–	–
COC(=O)C(C)Sc1nnc(Cc2cc(=O)[nH]c(=O)[nH]2)n1-c1ccc(OC)cc1 (configuration not stated)	–	·	–	–	–	–
CN(C)c1ccc(/C=C(\C#N)C(=O)c2ccccc2)cc1	·	–	·	·	–	–
CC(C)[C@H](NC(=O)c1ccccc1)C(=O)OCC(=O)NCCC1=CCCCC1	59	·	–	–	–	–
CCN(CC)S(=O)(=O)c1ccc(N2CCCC2)c(C(=O)Nc2ccc(OC)c(Cl)c2)c1	91	–	–	–	–	–
CCOC(=O)/C(C#N)=C/c1cc2ccccc2nc1N1CCCCC1	88.5	–	–	–	–	–
COc1ccc(S(=O)(=O)N2c3ccccc3OCC2c2ccccc2)cc1 (configuration not stated)	–	–	·	23.3	–	–
C#CC[N+]1(CC#Cc2ccc(C#CC[N+]3(CC#C)CCOCC3)cc2)CCOCC1	–	–	–	–	–	–
CN1C(=S)N(c2cccnc2)C(=O)/C1=C\c1ccc(C(C)(C)C)cc1	96	–	–	–	–	–
CC(Oc1ccc(Cl)cc1Cl)C(=O)Nc1ccncc1 (configuration not stated)	–	52	–	56	–	–
CN(C)CCCN(C(=O)c1ccc(Br)s1)c1nc2cc3c(cc2s1)OCO3	74.5	–	–	–	–	–
CCOc1cc(CNCCc2ccc(S(N)(=O)=O)cc2)ccc1OCC(=O)NC1CCCCC1	–	–	65.4	–	–	–
COc1ccc(/C=N/NC(=O)c2[nH]c3ccc(Br)cc3c2-c2ccccc2)cc1	–	–	97	14	96	93
CCOC(=O)C1CCN(CCC(=O)Nc2ccc(C)c(C)c2)CC1	88	–	–	–	–	–
C=CCOc1c(Br)cc(/C=N/Nc2ccc(C(=O)O)cc2)cc1OCC	–	–	–	–	–	–
SMILES	L major viab	b-catenin transl	APP 5UTR inh	MT stabilizer	Ba/F3 V617F tox	BaF3 parental
COc1ccccc1NC(=O)Cn1nnc(-c2ccccc2NC(=O)c2cc3ccccc3oc2=O)n1	101	–	–	–	–	–
O=C(OCCNc1nc(-c2ccccc2)nc2ccccc12)c1ccncc1	72	–	–	–	–	–
O=c1c(CN2CCN(c3ccccn3)CC2)coc2ccccc12	63	–	–	–	–	–
COC(=O)c1cc(C(=O)N2CCOCC2)cc([N+](=O)[O-])c1	–	–	–	–	–	–
COC(=O)c1cc(=O)n(-c2ccc(C(F)(F)F)cc2)[nH]1	·	–	·	·	–	–
Cn1cc(CN2CCC(C(=O)N3CCCC3)CC2)c(-c2ccccc2F)n1	–	–	–	–	–	–
COC(=O)c1cc(C(=O)N2CCN(c3cccc(Cl)c3)CC2)cc([N+](=O)[O-])c1	50	100	92	–	73	72
CC(=O)c1ccc(N2Cc3ccccc3/C2=N\C(=O)Nc2ccc(Cl)cc2)cc1	–	–	–	–	–	–
CCOc1ccccc1C(=O)Nc1ccc(-n2nncc2C(C)(C)C)cc1	–	–	–	–	–	–
COc1ccc(-c2noc(CCC(=O)NCc3cccnc3)n2)cc1OC	–	–	–	–	–	–
O=C(NC1CCCCCCC1)c1cc(COc2ccc3ncccc3c2)on1	–	–	–	–	–	39
Clc1ccc(Cn2nnc(-c3ccc(CN4CCOCC4)cc3)n2)cc1	96	–	–	–	–	–
CCc1ccc(NC(=O)N(Cc2cccnc2)Cc2ccco2)cc1	90	–	–	–	–	–
COc1cccc(-c2csc(N3CCN(C(=S)Nc4ccccc4Cl)CC3)n2)c1	100	–	–	–	–	–
CN(Cc1ccccc1)c1nc2c(c(=O)[nH]c(=O)n2C)n1CCOc1ccccc1	55.1	–	–	–	–	–
COc1ccc(CN2CCCC(C(=O)N(C)Cc3ccccc3)C2)cc1OC (configuration not stated)	85.6	–	–	–	–	–
O=C(COc1ccc([N+](=O)[O-])cc1Cl)N1CCOCC1	·	–	·	·	–	–
CCCNc1nc(N)nc(-c2cc(Cl)ccc2OC)n1	–	–	–	–	–	–
CCC1CCCCN1CC(=O)Nc1cc(C)nn1-c1nc(C)cc(C)n1 (configuration not stated)	–	–	–	53	–	–
O=C1OC(/C(=C\Nc2ccccc2)[N+](=O)[O-])c2ccccc21 (configuration not stated)	·	–	·	·	–	–
Cc1ccc(C(=O)NCC(=O)OC(C)C(=O)Nc2ccc(N3CCOCC3)cc2)s1 (configuration not stated)	·	–	·	·	–	–
CC(=O)Nc1ccc(S(=O)(=O)Oc2ccc(C=O)cc2)cc1	78	–	–	–	–	–
COc1ccc(-n2cnnc2SCC(=O)Nc2ccc(N3CCOCC3)cc2)cc1	51.7	–	–	–	–	–
CCOC(=O)c1c(NC(C)=O)sc2c(O)cccc12	–	–	55	–	–	–
CNC(=S)N1CCN(C(=O)c2ccco2)CC1	75	–	–	–	–	–
CC1(C)C(C=C(Cl)Cl)C1C(=O)Nc1ccc([N+](=O)[O-])cc1 (configuration not stated)	87.8	·	–	–	–	–
Cc1nn(-c2cc(C(F)(F)F)ccc2Cl)c2nc(C(Cl)(Cl)Cl)[nH]c(=O)c12	·	–	·	·	–	–
COc1ccc(CN(C)CC(=O)NC(=O)NCc2ccccc2)c(OC)c1	–	–	–	–	–	–
Cc1ccccc1C(=O)N1CCN=C1SCc1ccc([N+](=O)[O-])cc1	–	–	–	–	–	–
O=C(NCc1ccco1)c1ccc(COc2ccc(Cl)cc2)cc1	50	–	–	–	–	–

Assay outcomes: PubChem BioAssay, several laboratories
